Assay results reported in ChEMBL document CHEMBL2439964, “Identification of a series of 1,3,4-trisubstituted pyrazoles as novel hepatitis C virus entry inhibitors” (Bioorg Med Chem Lett, 2013).
pEC50: −log10 of the molar value. Active and inactive are the calls of the source. The rule behind the calls is not given here.

How the values were obtained:
[1] = Cytotoxicity against human Huh-H1 cells; assay type: cell-based
[2] = test system: Vesicular stomatitis virus; test: Antiviral activity against Vesicular stomatitis virus pseudoparticle expressing glycoprotein assessed as inhibition of pseudoparticles entry into human Huh-H1 cells after 2 days by luciferase reporter gene assay; assay type: functional, organism-based
[3] = Selectivity index, ratio of CC50 for human HuH7 cells to EC50 for cell culture derived HCV; design: species or system Huh-7
Outline: (§1)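 Naïve Huh-7 cells in 384-well plates were given serially diluted compound, then infected with cell culture-derived HCV (HCVcc) at MOI 1. Live cells were analysed 72 h post-infection. EC50 came from 10-point dose-response in duplicate with quadruplicate measurements, or 5-point in duplicate for one series. CC50 came from automated per-well cell counts. SI = CC50/EC50.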

[4] = Cytotoxicity against human HuH7 cells; assay type: cell-based, Huh-7; outline: as §1
Hepatitis C virus [5] = test: Antiviral activity against cell culture derived HCV infected in human HuH7 cells assessed as inhibition of viral replication after 72 hrs; assay type: functional, organism-based, Hepacivirus hominis; settings: Huh-7, 72 h; outline: as §1
Hepatitis C virus [6] = test: Antiviral activity against HCV genotype-1 pseudoparticle expressing envelope protein E1 and E2 assessed as inhibition of pseudoparticles entry into human Huh-H1 cells after 2 days by luciferase reporter gene assay; assay type: functional, organism-based, Hepacivirus hominis; settings: genotype 1, Huh-H1, 48 h

SMILES	CC50 [1] [µM]	inhibition [2]	Ratio CC50/EC50 [3]	CC50 [4] [µM]	pEC50 (Hepatitis C virus [5])	pEC50 (Hepatitis C virus [6])
CCCCCNc1nc(Nc2ccc([N+](=O)[O-])cc2)nc(OCC(F)(F)F)n1	> 25	inactive				
Cc1ccccc1-c1nn(-c2ccc(F)cc2F)cc1CNCCCN(C)C	> 25	inactive	>3	> 20	5.17	5.21
CN1CCN(CCNCc2cn(-c3ccc(F)cc3F)nc2-c2ccc(Cl)cc2)CC1	9.1	inactive	50	19	6.42	5.72
Cc1ccccc1-c1nn(-c2cc(F)ccc2F)cc1CNCCN1CCN(C)CC1			>8	> 20	5.60	
CN1CCN(CCCNCc2cn(-c3ccc([N+](=O)[O-])cc3)nc2-c2ccc(Cl)cc2)CC1			28	3.7	6.89	
CN1CCN(CCNCc2cn(-c3ccc(F)cc3F)nc2C2CCCCC2)CC1			>17	> 20	5.92	
CN1CCN(CCNCc2cn(-c3ccc(F)cc3F)nc2-c2ccc(S(=O)(=O)N(C)C)cc2)CC1			>11	> 20	5.74	
Cc1ccccc1-c1nn(-c2ccc(Cl)cc2)cc1CNCCN1CCN(C)CC1			26	17	6.19	
CN1CCN(CCNCc2cn(-c3ccc(C(F)(F)F)cc3)nc2-c2ccc(C(F)(F)F)cc2)CC1			3.1	1.5	6.31	
